Screens from PubChem BioAssay.
Sampled rows, rich in hits. Any-hit rate of the full collection: about 2.6%.
Ecoli rRNA inh – inhibits bacterial ribosomal RNA function over humanized ribosomes; E. coli WT GFP vs humanized-ribosome RFP mutants, fluorescence, 24 h; stronger effect = lower value; DMSO median 0, no signal -100; GFP signal change (wild-type ribosome), % (test concentration not listed); 350,000 compounds, 1.6% hits; AID 720706;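 active = significant combined selectivity score with lowered wild-type GFP, culture density cut under 30%, mutant RFP and density less affected; inactive = any of these conditions unmet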
FN deposit inh – fibronectin deposition inhibition | 350,000 compounds, 0.086% hits | AH1F fibroblasts, Alexa488-fibronectin deposition fluorescence, overnight | inhibition, % at 12.6 µM;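 active = mean inhibition across replicates of 30% or more, regardless of how many single replicates reach that level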;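 also: positive control wells lacked labelled fibronectin entirely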
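Assay system: AH1F fibroblast monolayer, labelled fibronectin deposition. Amount: 10000 cells per well. Also added: labelled fibronectin 24 nM. Compound: single-point pinned compound. Incubation: cell attachment 1 h, compound and FN exposure overnight. Detection: fluorescence after three HBSS washes, excitation 485 nm, emission 525 nm. Read-out: inhibition of fibronectin deposition signal.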
S100A4 inh HTS – blocks human S100A4 binding to myosin IIA peptide | S100A4/TAMRA-MyoIIA peptide fluorescence polarization | inhibition, % at 10.7 µM | 360,000 compounds, 0.14% hits | AID 652163;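 active = mean inhibition of at least 70% across replicates, with every replicate also reaching that level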
Target sequence (P26447 whole entry, looked up): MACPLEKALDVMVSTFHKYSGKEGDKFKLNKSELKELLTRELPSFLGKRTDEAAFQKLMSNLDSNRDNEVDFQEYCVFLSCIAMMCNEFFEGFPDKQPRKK
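Material: S100A4 monomer (human). Medium: Calcium-containing HEPES buffer, pH 7.2. Probe or stimulus: labelled myosin peptide probe, 5 nM. Compound dosing: one concentration per compound. Timing: polarization read 5 min after assay mix addition, stable 5–60 min. Benchmarks: DMSO as neutral control, TFP as positive control.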
miR122 inh – blocks miR-122 activity in Huh7 sensor cells | Huh7 miR-122 Renilla luciferase sensor, 48 h; neutral wells = 0, positive control = 100 | activation (reporter increase), % at 12.5 µM | 340,000 compounds, 0.3% hits | AID 602342;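 active = mean replicate activation score at least 90 and every replicate individually at or above 90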;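 also: higher luciferase means less miR-122 activity so hits act as miR-122 inhibitors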
Vif imaging – inhibitors of HIV Vif | HEK293T cells, Vif self-association by quenched fluorescence, imaging, 24 h | inhibition, % at 7.49 µM | 340,000 compounds, 0.35% hits | AID 602346; in the data active = inhibition above about 50%, passing the limit was not always enough
HIV Env fusion – HIV envelope-mediated fusion inhibition | HeLa-JRFL Env/CEM21 cell fusion, luciferase | inhibition, % at 12.3 µM | 360,000 compounds, 1.1% hits;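 active = mean replicate inhibition score of at least 50 and every replicate individually at or above 50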;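 also: 0% = plate neutral controls and 100% = maraviroc near 300 nM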
Starred values were filed as active, the others as inactive; . = no result given; [ ] = remark or other dose.

SMILES	Ecoli rRNA inh	FN deposit inh	S100A4 inh HTS	miR122 inh	Vif imaging	HIV Env fusion
O=C(CSc1nc2ccccc2[nH]1)Nc1ccc(F)c(F)c1	.	10	.	-4	-5	2
Cc1ccc(S(=O)(=O)N[C@@H]2CC[C@@H](CCNC(=O)Cc3ccccn3)O[C@H]2CO)cc1	3	.	-5	.	.	5[16.7 µM]
O=C(NNc1nc2c(F)cccc2s1)c1cc(=O)c2ccccc2o1	-51*	5	-6	0	23	-13
CCOC(=O)c1c(NC(=O)COC(=O)c2ccccn2)sc2c1CCC2	-18*	-7	-4	0	-6	-22
Cc1oc(-c2cccc(Cl)c2)nc1CN1CCCC(C(=O)NC(C)c2ccc3c(c2)OCCO3)C1 (stereo unspecified)	-54	12	0	-2	2	84*
Nc1c(C(=O)NCc2ccco2)nnn1Cc1ccccc1	.	30*	.	8	-15	-84
C[C@@H]1CN([C@@H](C)CO)C(=O)c2cc(NC(=O)Nc3ccc(F)cc3)ccc2O[C@@H](C)CCCCO[C@@H]1CN(C)C(=O)Nc1ccc2c(c1)OCO2	1	.	-3	.	.	.
COc1ccccc1/C=N/NC(=O)c1ccccc1Cl	18	-6	0	.	4	12
CC(C)C#Cc1ccc2c(c1)O[C@H](CN(C)C(=O)c1cccnc1)[C@H](C)CN([C@H](C)CO)S2(=O)=O	5	.	5	-25[16.7 µM]	.	12[16.7 µM]
C[C@H](CO)N1C[C@H](C)[C@@H](CN(C)C(=O)Nc2ccc(C(F)(F)F)cc2)Oc2c(NS(=O)(=O)c3ccc(Cl)cc3)cccc2C1=O	-2	.	-14	23[16.7 µM]	.	.
COc1cc(CNc2ncc(-c3ccc(Br)cc3)n2C)cc(OC)c1OC	-19*	-13	0	.	-3	4
C/C=C/c1ccc([C@@H]2[C@H](CO)N(C(=O)CN(C)C)C23CN(C(=O)C2CC2)C3)cc1	1	0	4	.	.	.
CCCCC(=O)NCc1ccc2c(c1)cc(C)n2C	.	-4	.	4	68*	-65
O=C(CCCSc1nc2ccccc2c(=O)[nH]1)c1ccccc1	23	4	6	-4	52*	0
O=C(Nc1ccc(Br)cc1)C1CC(c2c(F)cccc2Cl)=NO1 (stereo unspecified)	-3	1	1	14	-12	-11
O=C(N/N=C/c1ccc(O)cc1O)C(=O)N/N=C/c1ccc(O)cc1O	-24*	2	-1	.	62*	19
CCOc1ccc(-n2c(-c3ccc(Br)cc3)c[n+]3c2CCCCC3)cc1	-58	-2	7	.	-25	38
O=C(NCC[C@@H]1CC[C@@H](NC(=O)c2ccccc2F)[C@@H](CO)O1)c1ccc2c(c1)OCO2	1	-15	0	-20[16.7 µM]	.	-18[16.7 µM]
Cc1nn(Cc2ccc(Cl)c(Cl)c2)c(C)c1NC(=O)c1noc2c1CCCCC2	.	-19	.	-2	-5	56*
C[C@@H]1CN([C@H](C)CO)C(=O)Cc2cc(NC(=O)CCC(F)(F)F)ccc2O[C@@H]1CN(C)C(=O)Nc1ccc(C(F)(F)F)cc1	1	.	.	6[16.7 µM]	.	-6[16.7 µM]
CCN(C(=O)COC(=O)c1cc(-c2cccs2)nc2ccccc12)C1CCS(=O)(=O)C1 (stereo unspecified)	-23*	-18	-1	.	7	-2
C[C@@H]1CCCCO[C@H](CN(C)S(=O)(=O)c2ccccc2)[C@@H](C)CN([C@@H](C)CO)C(=O)c2cc(NC(=O)C3CCCCC3)ccc2O1	1	7	0	6[16.7 µM]	.	-23[16.7 µM]
Cc1ccccc1C(=O)NNC(=S)NC(=O)c1cccnc1	-24	-13	4	0	-13	-7
Nc1nc2cc3c(cc2cc1C(=O)NCCc1c[nH]c2ccccc12)OCO3	-25*	5	-2	.	.	21
O=C(OCc1ccccc1)/C(=C/c1cccc(Br)c1)NC(=O)c1ccco1	-29*	.	-14	15	5	-9
SMILES	Ecoli rRNA inh	FN deposit inh	S100A4 inh HTS	miR122 inh	Vif imaging	HIV Env fusion
COc1ccc(C2N(S(=O)(=O)c3ccc(C)cc3)CCN2S(=O)(=O)c2ccc(C)cc2)cc1	-1	3	4	4	-4	105*
COc1ccc(Cn2cccc(NC(=O)Nc3ccc(F)cc3)c2=O)cc1	-18	-6	2	.	-3	-5
Cc1cccc(NC(=O)COc2ccc(Br)cc2/C=N/O)c1	-44*	-3	-1	.	-2	-35
CCCCCCCCCCCCCCCC[n+]1cccc2ccccc21	-32	.	-10	.	-2	74*
C[C@H](CO)N1C[C@H](C)[C@@H](CN(C)Cc2cncnc2)Oc2cc(C3=CCCC3)ccc2S1(=O)=O	4	.	1	50[16.7 µM]	.	4[16.7 µM]
Cc1cccc(N2C(=O)C(O)=C(C(=O)c3cccs3)C2c2ccc(C(C)C)cc2)n1 (stereo unspecified)	-23*	-2	8	.	5	20
C[C@H]1CN([C@@H](C)CO)S(=O)(=O)c2ccc(C3=CCCCC3)cc2O[C@@H]1CN(C)Cc1ccncc1	-34	.	10	7[16.7 µM]	.	34[16.7 µM]
COC(=O)c1ccc(NC(=O)c2cccc(C)c2[N+](=O)[O-])cc1	-22*	0	-9	2	-9	14
O=C1OC(NCc2cccnc2)(c2ccc(Cl)cc2)c2ccccc21 (stereo unspecified)	-35*	2	0	.	10	1
COc1ccc(NS(=O)(=O)c2cc(NC(=O)C3CC3)ccc2N2CCCCC2)cc1	-14	.	2	48	-1	4
Cc1noc(C)c1NC(=O)Nc1cccc2c1O[C@H](CN(C)C(=O)Nc1ccc(F)cc1)[C@@H](C)CN([C@@H](C)CO)C2=O	0	.	.	1[16.7 µM]	.	5[16.7 µM]
COc1ccccc1NS(=O)(=O)c1ccc2oc(SCc3ccc(C#N)cc3)nc2c1	.	2	.	.	3	58*
Cn1c(N)c(C(=O)N/N=C/c2ccccc2)sc1=S	-36*	15	-2	-1	-1	-3
COc1ccc(C(=O)n2cnc3ccccc32)cc1Br	1	5	2	6	11	10
CC=Cc1ccc2n(c1=O)C[C@@H]1[C@@H](CO)[C@H](C(=O)NCC3CC3)[C@H]2N1Cc1ccccc1OC (mixture of isomers)	0	.	-39	.	.	-1[16.7 µM]
O=C(c1cccc(Cl)c1)N1CCC2(CC1)NCCc1[nH]cnc12	12	1	-2	.	52*	-1
COc1ccc(CC(=O)O/N=C(\N)c2ccncc2)cc1OC	.	8	-2	0	-2	-6
